In paper PMC3089497 (The Journal of Biological Chemistry, 2011):
Where “and” joins values, the source holds several entries; their conditions need not be identical. Equal entries are not always repeated. Where two headings read alike, the source gives them in different places. Peptide text beside a SMILES is read from it. * marks the point of attachment. Cbz = O=C(OCc1ccccc1)*

Experiments:
p97 ATPase = p97 ATPase (Mus musculus, UniProt Q01853); test: p97 ATPase assay; type: biochemical
Ub^G76V-GFP [1] = test: cells; type: cell-based, human; settings: for IC50: Homo sapiens, read-out: IC50 Ub^G76V-GFP
ODD-Luc [2] = test: ODD-Luc reporter degradation assay; type: cell-based, human; settings: for IC50: Homo sapiens, read-out: IC50 ODD-Luc
Luc-ODC [3] = test: Luc-ODC reporter degradation assay; type: cell-based, human; settings: for IC50: Homo sapiens, read-out: IC50 Luc-ODC
Ub^G76V-GFP [4] = test: Ub^G76V-GFP reporter accumulation assay; type: cell-based, human; settings: for Score in Ub^G76V-GFP accumulation screen: rescreen of 160 kinase inhibitors
How it was run: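 Dual-reporter HeLa cells expressing UbG76V-GFP were seeded at 5000 per well and grown 16 h. They were exposed to DMSO, MG132 or test compound in modified DMEM (no phenol red, folic acid, riboflavin or vitamin B12) for 2–3 h. Two GFP images per well (100-ms exposure) were taken by automated microscopy. Mean GFP intensity per cell area was averaged over about 500 cells, background-corrected using reporter-free cells, and normalized to DMSO-treated cells.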

C522A-p97 = C522A-p97 (Mus musculus, UniProt Q01853, C522A); test: In vitro ATPase assay of C522A-p97; type: biochemical; settings: compared with wild-type p97
How it was run: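 The C522A p97 mutant was made by site-directed mutagenesis of the wild-type p97 plasmid. It was assayed for in vitro ATPase activity beside wild-type p97, and inhibition was read from titration curves of test compound.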

TCRα-GFP = test: ERAD reporter TCRα-GFP degradation in HEK293 cells; type: cell-based, human; settings: 5 or 10 μM, 2 h CHX chase
How it was run: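 HEK293 cells stably expressing the ERAD reporter TCRα-GFP were pretreated with MG132 and washed. They were then incubated with CHX plus test compound for 2 h before harvest, and reporter levels were assessed by immunoblotting.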

Luc-ODC [5] = test: Luc-ODC reporter accumulation assay; type: cell-based, human; settings: 30 μM for 2.5 h, relative to DMSO
How it was run: (§1)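 HeLa cells stably expressing UbG76V-GFP were lentivirally transduced with ODD-Luc or Luc-ODC and kept under puromycin (2.5 μg/ml). Cells were seeded at 5000 per well and grown 16 h. They were treated 2–3 h in modified DMEM (no phenol red, folic acid, riboflavin or vitamin B12) containing DMSO, MG132 or test compound. d-Luciferin (1 mg/ml in PBS, stock) was added, followed by 5 min shaking at room temperature. Luminescence was read with […] integration and normalized to DMSO.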

ODD-Luc [6] = test: ODD-Luc reporter accumulation assay; type: cell-based, human; settings: 7.5 μM for 2 h, relative to DMSO
How it was run: as §1

[7] = read-out: IC50 p97 ATPase, in vitro, WT p97, triplicate, ± S.D.
[8] = IC50 p97 ATPase, in vitro, WT p97, triplicate, ± S.D.

Chain of p97 ATPase (Q01853 whole entry): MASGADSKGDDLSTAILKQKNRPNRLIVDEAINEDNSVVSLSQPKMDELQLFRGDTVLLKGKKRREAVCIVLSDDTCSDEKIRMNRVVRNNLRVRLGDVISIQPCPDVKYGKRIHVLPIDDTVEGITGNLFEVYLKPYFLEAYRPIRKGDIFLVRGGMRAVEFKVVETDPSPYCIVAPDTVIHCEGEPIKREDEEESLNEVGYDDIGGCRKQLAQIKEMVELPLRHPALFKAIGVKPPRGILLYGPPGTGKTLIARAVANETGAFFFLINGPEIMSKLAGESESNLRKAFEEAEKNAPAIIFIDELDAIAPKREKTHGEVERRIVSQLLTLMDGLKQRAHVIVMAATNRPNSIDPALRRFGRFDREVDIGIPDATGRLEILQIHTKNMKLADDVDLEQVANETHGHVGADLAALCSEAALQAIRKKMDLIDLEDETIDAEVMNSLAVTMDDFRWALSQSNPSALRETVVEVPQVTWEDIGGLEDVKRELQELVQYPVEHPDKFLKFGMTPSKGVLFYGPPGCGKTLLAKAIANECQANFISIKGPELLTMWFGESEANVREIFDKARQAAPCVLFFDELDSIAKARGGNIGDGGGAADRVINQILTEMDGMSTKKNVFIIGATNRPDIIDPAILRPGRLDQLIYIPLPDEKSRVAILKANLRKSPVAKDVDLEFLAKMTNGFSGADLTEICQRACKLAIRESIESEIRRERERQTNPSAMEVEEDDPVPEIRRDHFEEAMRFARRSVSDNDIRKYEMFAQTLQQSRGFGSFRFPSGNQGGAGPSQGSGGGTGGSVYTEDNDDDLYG
Chain of C522A-p97 (Q01853 whole entry C522A): as the sequence (Q01853 whole entry) above, with C522A counted along it

For `O=C1NC(=O)c2cc(Nc3ccc(F)cc3)c(Nc3ccc(F)cc3)cc21` [Compound 16, PKCbII/EGFR inhibitor], the IC50 (p97 ATPase; [7]) was > 50 µM.
`Cc1ccc(NC2=CC(=O)c3sc(C)nc3C2=O)cc1` [Compound 11, Cdk4 inhibitor III] was tested, and the IC50 (p97 ATPase; [7]) was 13 ± 0.5 µM.
`O=c1[nH]c2ccccc2n1C1CCN(Cc2ccc(-c3nc4cc5[nH]cnc5cc4nc3-c3ccccc3)cc2)CC1` [Compound 2, Akt inhibitor VIII] gave an IC50 (p97 ATPase; [7]) of 43 ± 4 µM.
In the case of `CC[n+]1c(/C=C/N(C)c2ccccc2)n(-c2ccccc2)c2ccc(-c3nc4ccccc4s3)cc21` [Compound 1, Akt inhibitor IV], the IC50 (p97 ATPase; [7]) is reported as 12 ± 5 µM.
With `O=C1c2ccccc2-c2nc3nnnn3nc21` [Compound 4, PDK1/Akt/Flt] the IC50 (p97 ATPase; [7]) was > 50 µM.
`COc1ccc2c(c[n+](C)c3c4cc5c(cc4ccc23)OCO5)c1OC` [Compound 5, Chelerythrine chloride] gave an IC50 (Ub^G76V-GFP [1]) of 2.2 ± 1 µM, an IC50 (p97 ATPase; [8]) of 24 ± 11 µM and an IC50 (ODD-Luc [2]) of 3.4 ± 0.2 µM. The IC50 (Luc-ODC [3]) was 1.9 ± 0.7 µM.
With `CCN(CC)CCCCN1c2ccccc2Oc2ccc(Cl)cc21` [Compound 3, Akt inhibitor X] the IC50 (Ub^G76V-GFP [1]) was 16 ± 9 µM, the IC50 (p97 ATPase) was > 50 µM and the IC50 (ODD-Luc [2]) was 14 ± 11 µM. The “Score in Ub^G76V-GFP accumulation screen” value (Ub^G76V-GFP [4]) was “did not score as positives” and the IC50 (Luc-ODC [3]) was 11 ± 5 µM.
In the case of `Cn1nc2c3c(cccc31)C(=O)c1ccccc1-2` [Compound 14, JNK inhibitor, negative control], the IC50 (p97 ATPase; [7]) is reported as > 50 µM.
For `O=[N+]([O-])C=Cc1ccc2c(c1)OCO2` [Compound 7, 3,4-methylenedioxy-β-nitrostyrene], the “Stabilization of Ub^G76V-GFP” value (Ub^G76V-GFP [1]; 1.7 μM) was 2 fold, the “Stabilization of Ub^G76V-GFP (in words)” value (Ub^G76V-GFP [1]; 7.5 μM) was “almost complete stabilization” and the IC50 (Ub^G76V-GFP [1]) was 1.6 ± 0.4 µM. The “IC50 for p97-dependent versus p97-independent reporters” value (Ub^G76V-GFP [1]; fold lower, Ub^G76V-GFP vs ODD-Luc) was 3.5 fold, the “Activity toward C522A-p97 ATPase (in words)” value (C522A-p97) was “poor activity” and the IC50 (p97 ATPase; [8]) was ≤ 10 µM and 1.7 µM. The IC50 (ODD-Luc [2]) was 5.9 ± 1.5 µM, the “Accumulation of Ub^G76V-GFP” value (Ub^G76V-GFP [4]; 7.5 or 30 μM, 3 h) was < 2 fold and the “Score in Ub^G76V-GFP accumulation screen” value (Ub^G76V-GFP [4]) was “did not score as positives”. For the same compound, the “Effect on Luc-ODC degradation (in words)” value (Luc-ODC [3]) was “very little activity”, the IC50 (Luc-ODC [3]) was > 30 µM and the “Degradation of TCRα-GFP” value (TCRα-GFP) was “potently blocked”.
With `CCn1cnc2c(Nc3cccc(Cl)c3)nc(N[C@@H]3CCCC[C@@H]3N)nc21` [Compound 10, Cdk1 Inhibitor, CGP74514A] the IC50 (p97 ATPase; [7]) was 17 ± 3 µM.
With `NS(=O)(=O)OC[C@@H]1C[C@@H](n2ccc3c(N[C@H]4CCc5ccccc54)ncnc32)C[C@@H]1O` [MLN4924] the “Effect on Ub^G76V-GFP degradation (in words)” value (Ub^G76V-GFP [1]) was “had no effect”, the “Effect on ODD-Luc degradation (in words)” value (ODD-Luc [2]) was “strong stabilization” and the “Effect on Luc-ODC degradation (in words)” value (Luc-ODC [3]) was “had no effect”.
In the case of `O=C(O)C=Cc1ccc2c(c1)OCO2` [Compound 18, 3,4-Methylenedioxycinnamic acid], the “Effect on Ub^G76V-GFP degradation (in words)” value (Ub^G76V-GFP [1]) is reported as “greatly diminished activity”.
With `CC(C)C[C@@H](C=O)NC(=O)[C@H](CC(C)C)NC(=O)[C@H](CC(C)C)NC(=O)OCc1ccccc1` [MG132] (Cbz-Leu-Leu-Leu-aldehyde) the “Ub^G76V-GFP reporter accumulation” value (Ub^G76V-GFP [4]; 7.5 μM for 2 h, relative to DMSO) was ~20 fold, the “IC50 with Luc-ODC reporter relative to Ub^G76V-GFP and ODD-Luc reporters” value (Luc-ODC [3]; fold higher) was ~3 fold and the Luc-ODC reporter accumulation (Luc-ODC [5]) was 1.6 fold. It also gave an ODD-Luc reporter accumulation (ODD-Luc [6]) of ~20 fold.
Compound `COC(=O)[C@@]1(O)C[C@H]2O[C@]1(C)n1c3ccccc3c3c4c(c5c6ccccc6n2c5c31)C(=O)NC4` [Compound 15, K-252a, Nocardiopsis sp.] has an IC50 (p97 ATPase; [7]) of 26 ± 2 µM.
With `N#Cc1cnc2cnc(NCc3cccnc3)cc2c1Nc1ccc(F)c(Cl)c1` [Compound 17, Tpl2 kinase inhibitor] the IC50 (p97 ATPase; [7]) was > 50 µM.
With `O=C1c2ccccc2-[n+]2ccc3c([nH]c4ccccc43)c21` [Compound 12, Fascaplysin] the IC50 (Ub^G76V-GFP [1]) was 0.9 ± 0.1 µM, the IC50 (p97 ATPase; [8]) was > 50 µM and the IC50 (ODD-Luc [2]) was 6.9 ± 1.9 µM. For the same compound, the “Effect on Luc-ODC degradation (in words)” value (Luc-ODC [3]) was “very little activity” and the IC50 (Luc-ODC [3]) was > 30 µM.
`Cc1ccc(S(=O)(=O)/C=C/C#N)cc1` [Compound 9, BAY 11-7082] showed an IC50 (p97 ATPase; [7]) of 12 ± 1 µM.
In the case of `CO[C@H]1[C@@H](OC)C[C@H](C)[C@@H](OC)C2=CC(=O)C=C(NC(=O)/C(C)=C/C=C\[C@H](OC)[C@@H](OC(N)=O)/C(C)=C/[C@@H]1C)C2=O` [Compound 6, Herbimycin A, Streptomyces sp.], the IC50 (Ub^G76V-GFP [1]) is reported as 2.8 ± 1.6 µM, the IC50 (p97 ATPase; [8]) is reported as > 50 µM and the IC50 (ODD-Luc [2]) is reported as 5 ± 2 µM. The “Effect on Luc-ODC degradation (in words)” value (Luc-ODC [3]) was “very little activity” and the IC50 (Luc-ODC [3]) was > 30 µM.
For `CN[C@@H]1C[C@H]2O[C@@](C)([C@@H]1OC)n1c3ccccc3c3c4c(c5c6ccccc6n2c5c31)C(=O)NC4` [Compound 8, Staurosporine, Streptomyces sp.], the IC50 (p97 ATPase; [7]) was > 50 µM.
